ZTA counter = counter-screen for EBNA-1 inhibitors: inhibitors of Epstein-Barr virus ZTA | P03206 | AID 2234 | 320,000 tested, 0.15% active | inhibition, % at 11 µM | ZTA-DNA binding, fluorescence polarization; in the data active = inhibition above about 33%
Target sequence (P03206 whole entry, looked up): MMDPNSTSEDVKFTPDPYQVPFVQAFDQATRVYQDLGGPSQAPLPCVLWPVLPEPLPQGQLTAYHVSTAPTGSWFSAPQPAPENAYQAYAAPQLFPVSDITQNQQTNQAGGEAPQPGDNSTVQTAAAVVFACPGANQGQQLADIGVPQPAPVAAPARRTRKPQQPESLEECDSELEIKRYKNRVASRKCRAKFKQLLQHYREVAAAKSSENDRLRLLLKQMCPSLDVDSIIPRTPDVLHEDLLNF
NS3 helicase inh = inhibitors of HCV NS3 helicase, primary screen, biochemical, Cy5 molecular beacon fluorescence; inhibition, % at 10.9 µM; Hepatitis C virus NS3 helicase; AID 1800, 2009; NS3 helicase DNA unwinding; 290,000 tested, 0.56% active;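 active = inhibition above the mean of all tested compounds plus 3 SD, set per campaign, cut at about 35% in these data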;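 note: 0% = DMSO wells and 100% = thioflavine S control wells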
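assay system = NS3 helicase fragment of HCV | buffer or medium = MOPS pH 6.5, MgCl2, DTT, Tween20, BSA | timing = 60 min unwinding reaction at 25 °C after ATP addition | signal = Cy5 beacon fluorescence read at start and 1 h | read-out basis = % inhibition of unwinding | control set = low DMSO, high thioflavine S at 110 µM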
M18AAP inhibitor = PfM18AAP inhibitors, malaria aminopeptidase, primary screen, biochemical, QFRET, recombinant enzyme; inhibition, % at 7.35 µM; H-Glu-NHMec fluorogenic cleavage; 290,000 tested, 1.2% active;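 active = inhibition above the campaign mean inhibition over all tested compounds plus 3 SD, cut at about 28% in these data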;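 note: 0% = plate median of test compound wells and 100% = 2 mM ZnCl2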
EBNA-1 inhibitor = EBNA-1 DNA-binding inhibitors, primary screen, biochemical, fluorescence polarization | inhibition, % at 14.8 µM | AID 1950, 2009 | 300,000 tested, 0.34% active; in the data active = inhibition above about 28%
core dimer inh = inhibitors of HCV core protein dimerization, primary screen, biochemical, TR-FRET, high-throughput; AID 1899, 2009; TR-FRET GST/Flag-core106 dimerization, 1536-well; inhibition, % at 5 µM; 300,000 tested, 0.33% active;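 active = inhibition above the mean of all tested compounds plus 3 SD, set per screening campaign, cut at about 45% in these data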
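System: GST/Flag-tagged HCV core106 proteins. Incubation: compound-protein-antibody incubation 4 h at 22.5 °C. Technique: HTRF with 340 nm excitation, 617/671 nm emission. Medium: KF-containing HEPES buffer, pH 7.45, DTT, CHAPS, BSA. Read-out: inhibition (%) from 671 over 617 nm ratio. Also added: Eu(K)-anti-GST 90 ng/mL plus XL665-anti-Flag 1 µg/mL.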
ALR inh = inhibitors of human ALR sulfhydryl oxidase, primary screen, biochemical, H2O2 detection, HRP-luminol luminescence, single point | 290,000 tested, 3.8% active | FAD-linked sulfhydryl oxidase ALR (Homo sapiens), P55789 | inhibition, % (no concentration beside the values) | purified ALR, DTT oxidation;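 active = mean replicate inhibition above about 79%, with every replicate also reaching it, limit read from the data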
Target sequence (P55789 whole entry, looked up): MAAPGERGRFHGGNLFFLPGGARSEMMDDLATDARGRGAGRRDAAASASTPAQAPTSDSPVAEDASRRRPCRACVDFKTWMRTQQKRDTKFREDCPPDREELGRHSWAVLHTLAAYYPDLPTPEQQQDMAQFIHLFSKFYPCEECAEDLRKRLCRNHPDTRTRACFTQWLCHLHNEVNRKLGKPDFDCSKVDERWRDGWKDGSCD
The depositor's hits bear a star. An excerpt weighted towards active compounds, which were near 5.2% of everything screened.

How did COc1cc(C)c(CN2CCN(C(C)C(=O)NC(C)c3ccccc3)CC2)cc1OC (stereo not given) do in these assays?
ZTA counter: 10; NS3 helicase inh: 2; M18AAP inhibitor: 3; EBNA-1 inhibitor: 2; core dimer inh: 5; ALR inh: 6

What do the screens show for `O=C(NCc1ccco1)c1cccnc1-c1nc2ccccc2s1`?
ZTA counter: -12; NS3 helicase inh: 4; M18AAP inhibitor: 31*; EBNA-1 inhibitor: 5; core dimer inh: 1; ALR inh: 4

Results for O=C(CSc1nc2ccccc2s1)Nc1ccc(Cl)c(C(=O)O)c1 ?
ZTA counter: -1; NS3 helicase inh: 13; M18AAP inhibitor: 7; EBNA-1 inhibitor: -15; core dimer inh: 3; ALR inh: 99*

Results for CCN(CC)c1ccc(NC(=O)c2cccc(C)c2OC)c(C)c1 ?
ZTA counter: -3; NS3 helicase inh: 11; M18AAP inhibitor: 18; EBNA-1 inhibitor: -11; core dimer inh: -9; ALR inh: 99*

What do the screens show for `Cn1c(-c2cccc([N+](=O)[O-])c2)cnc1NCc1cccc(F)c1`?
ZTA counter: -5; NS3 helicase inh: 4; M18AAP inhibitor: 5; EBNA-1 inhibitor: -5; core dimer inh: -3; ALR inh: 99*

How did CN(C)c1ccc(-c2nc3ccccc3n2C)cc1 do in these assays?
ZTA counter: -3; NS3 helicase inh: 0; M18AAP inhibitor: -1; EBNA-1 inhibitor: 1; core dimer inh: -8; ALR inh: 91*

What do the screens show for `Cc1ccc(NC(=O)CSc2nccn(-c3ccc4c(c3)OCCO4)c2=O)cc1`?
ZTA counter: -11; EBNA-1 inhibitor: 6; core dimer inh: 3; ALR inh: 99*

What do the screens show for `O=C(c1ccc(Cl)cc1)C(CN1CCCCC1)c1ccccc1` (stereo not given)?
ZTA counter: 10; NS3 helicase inh: -8; M18AAP inhibitor: 0; EBNA-1 inhibitor: -6; core dimer inh: 9; ALR inh: 97*

Results for CCCC(=O)N(CCN1CCOCC1)c1nc2c(OC)ccc(OC)c2s1 ?
ZTA counter: 0; NS3 helicase inh: -3; M18AAP inhibitor: 1; EBNA-1 inhibitor: 2; core dimer inh: -1; ALR inh: -26

What do the screens show for `COc1ccccc1OCC(=O)NNC(=O)CCCC(=O)NNC(=O)COc1ccccc1OC`?
ZTA counter: 0; NS3 helicase inh: 3; M18AAP inhibitor: 24; EBNA-1 inhibitor: -9; core dimer inh: -2; ALR inh: 1

What do the screens show for `Cc1cnc(C(=O)Nc2ccc(S(=O)(=O)NCC(C)C)cc2)cn1`?
ZTA counter: -8; NS3 helicase inh: 3; M18AAP inhibitor: 3; EBNA-1 inhibitor: 4; core dimer inh: -2; ALR inh: -8

Results for N#CC1=C(N)Oc2cc(N)ccc2C1c1ccc(Cl)cc1 (stereo not given) ?
ZTA counter: -26; NS3 helicase inh: -12; M18AAP inhibitor: 10; EBNA-1 inhibitor: -2; core dimer inh: 1; ALR inh: 57

How did Cc1ccc(-c2cc(C(=O)N/N=C/c3ccc(Cl)cc3)n[nH]2)o1 do in these assays?
ZTA counter: -17; NS3 helicase inh: 0; M18AAP inhibitor: 15; EBNA-1 inhibitor: 0; core dimer inh: -11; ALR inh: 13

Results for CN(C(=S)NC(=O)C1CC1)c1ccc(O)cc1 ?
ZTA counter: -3; ALR inh: 97*

How did CCn1c(SCC(=O)Nc2cc(OC)ccc2OC)nc2c(c1=O)SCC2 do in these assays?
ZTA counter: -10; NS3 helicase inh: -4; M18AAP inhibitor: 6; EBNA-1 inhibitor: -10; core dimer inh: -3; ALR inh: -10

What do the screens show for `COc1cc(C#CC#CCN2CCCCC2)ccc1O`?
ZTA counter: -14; NS3 helicase inh: -1; M18AAP inhibitor: 3; EBNA-1 inhibitor: -6; core dimer inh: 0; ALR inh: 99*

Results for Oc1cccc(/C=N/N(Cc2ccccc2)c2ccccc2)c1 ?
ZTA counter: -7; NS3 helicase inh: -16; M18AAP inhibitor: -3; EBNA-1 inhibitor: -3; core dimer inh: -1; ALR inh: inconclusive

High-throughput results from PubChem.
